Activity calls are given as the source filed them.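 Rule for the calls, unless noted: active = calcium signal cut by more than 3 SD below the full-agonist control yet still positive, in both repeats and the earlier primary screen; inactive = the rest.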
Each molecule was assayed on TRPC4 beta (transient receptor potential cation channel C4), mouse (assay: potentiation of DAMGO EC20 TRPC4 response – cell-based, Fluo-4, HEK293 TRPC4beta/mu-opioid, confirmation (AID 2555;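 active = primary screen hit whose calcium fluorescence ratio, in both repeats, exceeds the weak agonist control mean by 3 SD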)). Details: DAMGO EC20, Fluo-4 calcium flux, at 10 µM.

outcome, inactive:
CC1CCCCN1S(=O)(=O)c1ccc(C(=O)N(CCCN(C)C)c2nc3ccc(Br)cc3s2)cc1 (stereo not given), CC(C)(C)C(=O)NC(=S)NNC(=O)c1ccc(-c2ccccc2)cc1, CCCOc1ccc(C(=O)NNC(=S)NC(=O)c2ccccc2)cc1, OCCN1CCN(Cc2cc(Br)cc(Br)c2O)CC1, c1ccc(Nc2nc(Nc3ccccc3)nc(N3CCNCC3)n2)cc1, O=c1c2cc(Br)ccc2nc(-c2cccc(C(F)(F)F)c2)n1O, COc1cc(OC)cc(C(=O)NC(=S)NNC(=O)[C@H]2C[C@@H]2c2ccccc2)c1, c1ccc2c(c1)CCN(c1ncnc3c1[nH]c1ccccc13)C2, O=C(CCc1ccccc1)NNC(=S)NC(=O)c1ccc(Cl)cc1, Cc1cccc(C(=O)NNC(=S)NC(=O)c2cccs2)c1, CN(C)CCCN(C(=O)c1ccc(S(=O)(=O)N2CCCCCC2)cc1)c1nc2ccc(F)cc2s1, CC[C@@H](C(=O)[C@@H](C)[C@@H](O)[C@H](C)CCc1ccc(C)c(O)c1C(=O)O)[C@H]1O[C@](CC)([C@H]2CC[C@](O)(CC)[C@H](C)O2)C[C@@H]1C, Cc1occc1C(=O)NNC(=S)NC(=O)COc1ccc(Cl)cc1Cl, COc1cc(OC)cc(C(=O)N[C@H](C(=O)OCC(=O)NC(C)c2ccccc2)C(C)C)c1 (stereo not given in full), O=C(NC(=S)NNC(=O)[C@H]1C[C@@H]1c1ccccc1)c1cccc(F)c1, CCOc1ccccc1OCC(=O)Nc1cc(S(=O)(=O)N2CCCCC2)ccc1N1CCN(CC)CC1, Cc1onc(-c2c(F)cccc2Cl)c1C(=O)N1CCN(c2ncc(Br)cn2)CC1, CCOC(=O)C1=NN(C(=O)c2ccc(C)cc2)C(O)(c2ccc(Cl)cc2)C1 (stereo not given), COc1ccc(/C=C/CN2CCCC(C(=O)c3ccc(OC)c(F)c3)C2)cc1 (stereo not given), NCCSc1c(-c2ccc(Cl)cc2)[nH]c2ccccc12, COc1ccc(C(CNC(=O)c2cccc(NS(=O)(=O)c3ccc(C)c(F)c3)c2)N(C)C)cc1 (stereo not given), CCCOc1ccc(C(=O)NNC(=S)NC(=O)c2cccs2)cc1, CCOC(=O)C1CCCN(C(c2ccccn2)c2c(C)[nH]c3ccccc23)C1 (stereo not given), Cc1ccc(NS(=O)(=O)c2ccc(C(=O)N3CC(C)CC(C)C3)cc2)cc1 (stereo not given), COC(=O)C1=NN(C(=O)c2cccc(Br)c2)C(O)(c2ccc(Cl)cc2)C1 (stereo not given), Cc1cc(C)c(CN2CCN(Cc3ccc(C)o3)C(CCO)C2)c(-n2cccn2)c1 (stereo not given), CCOc1ccc2ncc(C(=O)c3ccc(OC)cc3)c(N3CCN(CC)CC3)c2c1, CC(C)(C)c1cc(CCC(=O)NNC(=S)NC(=O)c2ccccc2)cc(C(C)(C)C)c1O, COc1ccccc1C(=O)NNC(=S)NC(=O)c1sc2ccccc2c1Cl, O=C1CC(O)(C(F)(F)F)Oc2c1ccc1ccccc21 (stereo not given), CCCc1ccc(OCC(=O)NNC(=S)NC(=O)c2ccco2)cc1, Cc1ccccc1OCC(=O)NNC(=S)NC(=O)c1ccco1, CCCOc1ccc(C(=O)NC(=S)NNC(=O)c2c(-c3ccccc3)noc2C)cc1, Cc1cc(OCCCn2ccnc2)cc(C)c1Cl, CCN1CCN(c2c(S(=O)(=O)c3ccc(C)c(C)c3)cnc3ccc(F)cc23)CC1, Cc1cccc(C(=O)NC(=S)NNC(=O)c2cccs2)c1, Cc1ccc(C)c(-n2cc(CNCCc3cnccn3)c(-c3ccccc3)n2)c1, Cc1ccc2c(C)c(C(=O)N(Cc3cccs3)C3CCS(=O)(=O)C3)oc2c1 (stereo not given), CC(C)(C)c1ccc(C(=O)NC(=S)NNC(=O)c2cccs2)cc1, CCCCN(CC)CCCNC(=O)Cn1nc(Cc2ccncc2)c2ccccc2c1=O

These molecules were tested against Short transient receptor potential channel 4 (Mus musculus) (UniProt Q9QUQ5) (assay: blockers of DAMGO-evoked TRPC4 calcium flux – cell-based, Fluo4, HEK293 TRPC4beta/mu-opioid, confirmation (AID 2636)). Details: at 10 µM.
Sequence of Short transient receptor potential channel 4 (Mus musculus) (Q9QUQ5 whole entry, looked up): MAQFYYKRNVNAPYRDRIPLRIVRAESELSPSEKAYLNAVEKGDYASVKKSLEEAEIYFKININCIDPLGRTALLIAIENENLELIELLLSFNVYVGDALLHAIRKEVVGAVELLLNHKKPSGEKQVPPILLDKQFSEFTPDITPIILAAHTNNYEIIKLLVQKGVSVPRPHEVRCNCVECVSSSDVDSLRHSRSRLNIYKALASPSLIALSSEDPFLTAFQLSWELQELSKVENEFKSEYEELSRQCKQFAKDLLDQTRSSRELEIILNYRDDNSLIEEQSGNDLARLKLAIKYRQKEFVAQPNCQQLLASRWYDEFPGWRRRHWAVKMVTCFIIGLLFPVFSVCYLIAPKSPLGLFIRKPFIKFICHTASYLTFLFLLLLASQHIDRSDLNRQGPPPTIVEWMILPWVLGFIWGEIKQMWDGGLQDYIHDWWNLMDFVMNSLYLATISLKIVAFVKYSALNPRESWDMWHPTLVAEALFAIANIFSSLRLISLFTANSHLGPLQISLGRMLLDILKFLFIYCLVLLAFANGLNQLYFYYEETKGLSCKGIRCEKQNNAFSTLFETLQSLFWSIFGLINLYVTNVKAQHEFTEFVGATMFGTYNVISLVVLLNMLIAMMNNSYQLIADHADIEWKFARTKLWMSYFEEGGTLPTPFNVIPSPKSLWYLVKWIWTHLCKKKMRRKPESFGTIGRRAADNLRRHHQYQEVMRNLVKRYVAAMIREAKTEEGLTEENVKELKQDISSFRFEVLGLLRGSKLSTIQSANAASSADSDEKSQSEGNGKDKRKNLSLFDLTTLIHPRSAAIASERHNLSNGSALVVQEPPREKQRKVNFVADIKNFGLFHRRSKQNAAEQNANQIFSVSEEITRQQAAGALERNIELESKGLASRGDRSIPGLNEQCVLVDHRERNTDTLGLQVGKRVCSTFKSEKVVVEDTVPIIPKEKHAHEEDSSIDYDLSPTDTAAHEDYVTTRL
Procedure, shortened: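 Assay system: HEK293 cells stably co-expressing mouse TRPC4beta and mu-opioid receptor / Also added: DAMGO agonist, submaximal followed by maximal addition / Compound dosing: single final compound concentration of 10 µM / Times: compound pre-incubation 110 s before DAMGO / Detection: Fluo4 calcium flux fluorescence, kinetic read / Replicates: duplicate wells for each compound, averaged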

outcome, inactive:
CC1CCCCN1S(=O)(=O)c1ccc(C(=O)N(CCCN(C)C)c2nc3ccc(Br)cc3s2)cc1 (stereo not given), CC(C)(C)C(=O)NC(=S)NNC(=O)c1ccc(-c2ccccc2)cc1, CCCOc1ccc(C(=O)NNC(=S)NC(=O)c2ccccc2)cc1, OCCN1CCN(Cc2cc(Br)cc(Br)c2O)CC1, c1ccc(Nc2nc(Nc3ccccc3)nc(N3CCNCC3)n2)cc1, O=c1c2cc(Br)ccc2nc(-c2cccc(C(F)(F)F)c2)n1O, COc1cc(OC)cc(C(=O)NC(=S)NNC(=O)[C@H]2C[C@@H]2c2ccccc2)c1, c1ccc2c(c1)CCN(c1ncnc3c1[nH]c1ccccc13)C2, O=C(CCc1ccccc1)NNC(=S)NC(=O)c1ccc(Cl)cc1, Cc1cccc(C(=O)NNC(=S)NC(=O)c2cccs2)c1, CN(C)CCCN(C(=O)c1ccc(S(=O)(=O)N2CCCCCC2)cc1)c1nc2ccc(F)cc2s1, CC[C@@H](C(=O)[C@@H](C)[C@@H](O)[C@H](C)CCc1ccc(C)c(O)c1C(=O)O)[C@H]1O[C@](CC)([C@H]2CC[C@](O)(CC)[C@H](C)O2)C[C@@H]1C, Cc1occc1C(=O)NNC(=S)NC(=O)COc1ccc(Cl)cc1Cl, COc1cc(OC)cc(C(=O)N[C@H](C(=O)OCC(=O)NC(C)c2ccccc2)C(C)C)c1 (stereo not given in full), O=C(NC(=S)NNC(=O)[C@H]1C[C@@H]1c1ccccc1)c1cccc(F)c1, CCOc1ccccc1OCC(=O)Nc1cc(S(=O)(=O)N2CCCCC2)ccc1N1CCN(CC)CC1, Cc1onc(-c2c(F)cccc2Cl)c1C(=O)N1CCN(c2ncc(Br)cn2)CC1, CCOC(=O)C1=NN(C(=O)c2ccc(C)cc2)C(O)(c2ccc(Cl)cc2)C1 (stereo not given), COc1ccc(/C=C/CN2CCCC(C(=O)c3ccc(OC)c(F)c3)C2)cc1 (stereo not given), NCCSc1c(-c2ccc(Cl)cc2)[nH]c2ccccc12, COc1ccc(C(CNC(=O)c2cccc(NS(=O)(=O)c3ccc(C)c(F)c3)c2)N(C)C)cc1 (stereo not given), CCCOc1ccc(C(=O)NNC(=S)NC(=O)c2cccs2)cc1, CCOC(=O)C1CCCN(C(c2ccccn2)c2c(C)[nH]c3ccccc23)C1 (stereo not given), Cc1ccc(NS(=O)(=O)c2ccc(C(=O)N3CC(C)CC(C)C3)cc2)cc1 (stereo not given), COC(=O)C1=NN(C(=O)c2cccc(Br)c2)C(O)(c2ccc(Cl)cc2)C1 (stereo not given), Cc1cc(C)c(CN2CCN(Cc3ccc(C)o3)C(CCO)C2)c(-n2cccn2)c1 (stereo not given), CCOc1ccc2ncc(C(=O)c3ccc(OC)cc3)c(N3CCN(CC)CC3)c2c1, CC(C)(C)c1cc(CCC(=O)NNC(=S)NC(=O)c2ccccc2)cc(C(C)(C)C)c1O, COc1ccccc1C(=O)NNC(=S)NC(=O)c1sc2ccccc2c1Cl, O=C1CC(O)(C(F)(F)F)Oc2c1ccc1ccccc21 (stereo not given), CCCc1ccc(OCC(=O)NNC(=S)NC(=O)c2ccco2)cc1, Cc1ccccc1OCC(=O)NNC(=S)NC(=O)c1ccco1, CCCOc1ccc(C(=O)NC(=S)NNC(=O)c2c(-c3ccccc3)noc2C)cc1, Cc1cc(OCCCn2ccnc2)cc(C)c1Cl, CCN1CCN(c2c(S(=O)(=O)c3ccc(C)c(C)c3)cnc3ccc(F)cc23)CC1, Cc1cccc(C(=O)NC(=S)NNC(=O)c2cccs2)c1, Cc1ccc(C)c(-n2cc(CNCCc3cnccn3)c(-c3ccccc3)n2)c1, Cc1ccc2c(C)c(C(=O)N(Cc3cccs3)C3CCS(=O)(=O)C3)oc2c1 (stereo not given), CC(C)(C)c1ccc(C(=O)NC(=S)NNC(=O)c2cccs2)cc1, CCCCN(CC)CCCNC(=O)Cn1nc(Cc2ccncc2)c2ccccc2c1=O

From PubChem BioAssay
